Experiment [1] deals with A549. In words: Cytotoxic potentiation factor of temoxolomide in human A549 tumor cell line at 0.4 uM concentration. In kind it is functional. Put shortly:
(§1)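 Exponentially growing cells were exposed to increasing concentrations of cytotoxic drug (temozolomide or topotecan), alone or with PARP-1 inhibitor fixed at 0.4 µM. Drugs were added from DMSO stocks, giving 1% DMSO final. Growth was read by SRB assay and normalised to the 1% DMSO control or to inhibitor alone. PF50 is the ratio of drug GI50 alone to drug GI50 with inhibitor.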

In experiment [2] the test system is LoVo. Nature of the experiment: Compound was evaluated for cytotoxic potentiation factor of topotecan in human LoVo cancer cell line at 0.4 uM concentration. It counts as functional. Put shortly:
as §1

The subject of experiment [3] is A549. In words: Compound was evaluated for cytotoxic potentiation factor of topotecan in human A549 tumor cell line at 0.4 uM concentration. It counts as functional. In a few lines: as §1
For experiment [4], the system named is LoVo. In words: Cytotoxic potentiation factor of temoxolomide in human LoVo cancer cell line at 0.4 uM concentration. In kind it is functional. In a few lines: as §1
Experiment [5] deals with Poly [ADP-ribose] polymerase 1 (Homo sapiens, UniProt P09874).
Chain of Poly [ADP-ribose] polymerase 1 (P09874 whole entry): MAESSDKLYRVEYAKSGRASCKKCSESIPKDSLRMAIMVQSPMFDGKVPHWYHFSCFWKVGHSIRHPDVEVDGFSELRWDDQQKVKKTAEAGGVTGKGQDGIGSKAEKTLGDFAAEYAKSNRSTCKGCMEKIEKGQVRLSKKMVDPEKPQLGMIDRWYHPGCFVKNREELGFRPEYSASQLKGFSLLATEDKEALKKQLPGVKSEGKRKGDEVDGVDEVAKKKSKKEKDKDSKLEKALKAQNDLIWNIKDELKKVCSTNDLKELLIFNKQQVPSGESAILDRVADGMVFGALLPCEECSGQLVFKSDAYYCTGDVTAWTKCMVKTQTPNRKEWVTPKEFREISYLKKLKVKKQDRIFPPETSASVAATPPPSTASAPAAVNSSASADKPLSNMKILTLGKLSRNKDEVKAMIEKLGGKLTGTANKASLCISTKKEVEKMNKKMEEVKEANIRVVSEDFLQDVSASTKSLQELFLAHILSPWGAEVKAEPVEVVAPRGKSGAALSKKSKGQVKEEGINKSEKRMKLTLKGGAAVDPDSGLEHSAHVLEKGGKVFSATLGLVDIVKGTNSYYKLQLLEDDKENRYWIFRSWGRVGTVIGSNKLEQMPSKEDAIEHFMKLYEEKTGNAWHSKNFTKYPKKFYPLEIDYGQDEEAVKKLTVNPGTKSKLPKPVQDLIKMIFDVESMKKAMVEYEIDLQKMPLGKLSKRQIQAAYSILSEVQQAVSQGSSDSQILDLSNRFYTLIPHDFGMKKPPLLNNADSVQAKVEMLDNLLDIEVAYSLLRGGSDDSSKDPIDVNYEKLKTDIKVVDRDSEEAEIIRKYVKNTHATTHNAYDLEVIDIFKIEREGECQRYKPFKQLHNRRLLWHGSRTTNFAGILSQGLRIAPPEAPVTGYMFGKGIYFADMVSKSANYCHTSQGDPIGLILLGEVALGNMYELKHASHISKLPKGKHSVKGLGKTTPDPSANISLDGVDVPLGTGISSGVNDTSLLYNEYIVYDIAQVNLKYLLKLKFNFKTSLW

By Ki is commonly meant a measure of affinity in units of concentration, obtained from inhibition or displacement. Consider `NC(=O)c1cccc2[nH]c(-c3ccc(CN4CCCC4)cc3)nc12`, for which the PF50 in the experiment with A549 [1] came to 1.5; in the experiment with LoVo [2] it was 1.5; in the experiment on A549 [3], 1.8; in the experiment on LoVo [4] it was 5.2. The compound also registered an inhibition constant Ki in experiment [5] of 5.9 nM.

Consider `CN1CCN(Cc2cccc(-c3nc4c(C(N)=O)cccc4[nH]3)c2)CC1`, for which, in experiment [5], the Ki was found to be 9.8 nM.

On to `NC(=O)c1cccc2[nH]c(-c3ccc(CN4CCCCC4)cc3)nc12`, for which the Ki in experiment [5] was 7.2 nM.

In turn, `NC(=O)c1cccc2[nH]c(-c3ccc(CN4CCOCC4)cc3)nc12` had a Ki in experiment [5] of 12 nM.

`NC(=O)c1cccc2[nH]c(-c3cccc(CN4CCOCC4)c3)nc12`: in experiment [5], the Ki is 31 nM.

`NC(=O)c1cccc2[nH]c(-c3ccc(CN(CCO)CCO)cc3)nc12` came in with a Ki in experiment [5] of 4.5 nM.

For the compound `NC(=O)c1cccc2[nH]c(-c3cccc(CN4CCCC4)c3)nc12`, the PF50 in the experiment on LoVo [2] was determined as 1.1; with LoVo [4], 1.7. This compound returned a Ki in experiment [5] of 10.2 nM.

On to `CN(C)Cc1ccc(-c2nc3c(C(N)=O)cccc3[nH]2)cc1`, for which the PF50 with A549 [1] is 1.6; with LoVo [2], 1.7; in the experiment on A549 [3], 1.9; in the experiment with LoVo [4], 4. Moreover, the inhibition constant (Ki) in experiment [5] amounted to 4.5 nM.

For `NC(=O)c1cccc2[nH]c(-c3cccc(CN(CCO)CCO)c3)nc12`, the PF50 with A549 [1] and in the experiment with A549 [3] was 1.1 throughout. The compound also gave an inhibition constant Ki in experiment [5] of 272 nM.

Turning to `CN1CCN(Cc2ccc(-c3nc4c(C(N)=O)cccc4[nH]3)cc2)CC1`, the inhibition constant Ki in experiment [5] turned out to be 8.7 nM.

Regarding `CN(C)Cc1cccc(-c2nc3c(C(N)=O)cccc3[nH]2)c1`, the results for the PF50 with LoVo [2] and in the experiment with LoVo [4] were 1.4 and 1.7, respectively. The same compound gave a Ki in experiment [5] of 5.6 nM.

(Values after ChEMBL document CHEMBL1148248, “Potentiation of cytotoxic drug activity in human tumour cell lines, by amine-substituted 2-arylbenzimidazole-4-carboxamide PARP-1 inhibitors” (Bioorg Med Chem Lett, 2004).)
